Results of several laboratories.
Each line is one published result; the experiments were not run side by side.
BCHE: Cholinesterase (BCHE, Equus caballus, UniProt P81908)
PTGS1: Prostaglandin G/H synthase 1 (PTGS1, Ovis aries, UniProt P05979)
PTPN11: Tyrosine-protein phosphatase non-receptor type 11 (PTPN11, Homo sapiens, UniProt Q06124)
PTPN9: Tyrosine-protein phosphatase non-receptor type 9 (PTPN9, Homo sapiens, UniProt P43378)
NTRK2: BDNF/NT-3 growth factors receptor (NTRK2, Homo sapiens, UniProt Q16620)
DRD1: D(1A) dopamine receptor (DRD1, Homo sapiens, UniProt P21728)
SIRT3: NAD-dependent protein deacetylase sirtuin-3, mitochondrial (SIRT3, Homo sapiens, UniProt Q9NTG7)

Compound	target	assay	test system	conditions	IC50 [µM]
c1ccc(CNc2ccnc(N3CCNCC3)n2)cc1	BCHE	enzyme activity, inhibitor	–	–	> 100
CS(=O)(=O)c1ccc(-c2nc3ccccn3c2Nc2ccccc2)cc1	PTGS1	enzyme activity, inhibitor, fluorescence	–	–	18.1
N[C@@H](CC(=O)O)C(=O)N[C@@H](Cc1ccccc1)C(=O)O	PTPN11	enzyme activity, inhibitor, absorbance	–	pH 7.4	109
[O-][S+]1CCN(c2nccc(NCc3ccccc3)n2)CC1	BCHE	enzyme activity, inhibitor	–	–	> 100
CCN(CC)c1ccc(C=O)cc1	Aldehyde dehydrogenase, dimeric NADP-preferring (ALDH3A1, Homo sapiens, UniProt P30838)	enzyme activity, inhibitor, absorbance	–	–	15.1
O=C1Nc2ccc(I)cc2/C1=C/c1cc(Br)c(O)c(Br)c1	Ribosomal protein S6 kinase alpha-3, N-terminal kinase domain (RPS6KA3, Homo sapiens, UniProt P51812)	enzyme activity, inhibitor, FP	–	–	1
O=Cc1ccc2[nH]ncc2c1	Ribosomal protein S6 kinase alpha-3 (RPS6KA3, Homo sapiens, UniProt P51812, C436V)	enzyme activity, inhibitor	–	–	~350
N[C@@H](Cc1ccccc1)C(=O)N[C@@H](CC(=O)O)C(=O)N[C@@H](Cc1ccccc1)C(=O)O	PTPN11	enzyme activity, inhibitor, absorbance	–	pH 7.4	97.9
COC(=O)[C@H](Cc1ccc(OP(=O)(O)O)c(OP(=O)(O)O)c1)NC(=O)OCC1c2ccccc2-c2ccccc21	Signal transducer and activator of transcription 5A, SH2 (Homo sapiens, UniProt P42229)	ligand displacement, FP	–	–	15.8
CC1=C[C@@]2(C[C@H](C)[C@H]3CC=C(CO)C(=O)[C@@H]3O2)OC1=O	PTPN11	enzyme activity, inhibitor	–	–	48.2
Cc1c(Br)cc(NC(=O)C(c2ccccc2)S(=O)(=O)O)cc1Br (stereo not shown)	PTPN9	enzyme activity, inhibitor, absorbance	–	–	> 200
CC(C)(C)n1nc(-c2ccc3nc(OC4CC4)ccc3c2)c(C(N)=O)c1N	Calcium/calmodulin-dependent protein kinase type 1D (CAMK1D, Homo sapiens, UniProt Q8IU85)	cell-free assay	–	–	> 10
COc1ccc2c(c1OCc1ccc(OC(F)(F)F)cc1)C[C@@H](C(=O)O)N(c1nc3ccc(F)cc3o1)C2	Type-2 angiotensin II receptor (AGTR2, Homo sapiens, UniProt P50052)	cell-free assay, TR-FRET	–	–	0.159
Cc1cccc2nc(-c3ccc(S(C)(=O)=O)cc3)c(Nc3ccccc3)n12	PTGS1	enzyme activity, inhibitor, fluorescence	–	–	24.6
CC(=O)N1CCN(c2nccc(NCc3ccccc3)n2)CC1	BCHE	enzyme activity, inhibitor	–	–	> 100
Cc1cc(Nc2cc(CN3CCOCC3)c3nc(C)c(Cc4ccc(Cl)cc4F)n3n2)n[nH]1	NTRK2	enzyme activity, inhibitor, TR-FRET	–	–	0.095
CC(=O)N1C[C@@H](CCN2CCC(c3c[nH]c4cc(Cl)ccc34)CC2)c2ccccc21	Sodium-dependent serotonin transporter (SLC6A4, Homo sapiens, UniProt P31645)	ligand displacement, radioligand	–	cell membranes	0.242

Compound	target	assay	test system	conditions	IC50 [µM]
C=CC(=O)Nc1cc(Nc2nccc(Nc3cc(Cl)c(F)cc3C(C)(C)O)n2)c(OC)cc1N1CC[C@@H](N(C)C)C1	Cytochrome P450 2B6 (CYP2B6, Homo sapiens, UniProt P20813)	enzyme activity, inhibitor	human, liver microsomes	–	> 30
Cc1ccn2c(Nc3ccccc3)c(-c3ccc(S(C)(=O)=O)cc3)nc2c1	PTGS1	enzyme activity, inhibitor, fluorescence	–	–	55.1
CCCC[C@H](NC(=O)[C@H](C)c1c(C)[nH]c2ccc(O)cc12)c1ncc(-c2cc3ccccc3nc2OC)[nH]1	Prostaglandin E2 receptor EP1 subtype (PTGER1, Homo sapiens, UniProt P34995)	enzyme activity	–	–	2.69
CCCOc1c(O)cc(Br)c2c1CN1CCc3cc(OCC(F)F)c(O)cc3[C@@H]1C2	DRD1	cAMP, antagonist, TR-FRET	–	–	0.188
C=C(NC(=O)[C@H](CCCCNC(=S)NCCCCCCCCCCCC)NS(C)(=O)=O)C(=O)N[C@@H](CCCNC(=N)N)C(N)=O	SIRT3	enzyme activity, inhibitor	–	–	2.9
C[C@@H]1Cc2ccccc2N1C(=O)NCCCCN(C)[C@@H]1Cc2cccc3[nH]c(=O)n(c23)C1	DRD1	ligand displacement, radioligand	–	–	> 10
Cc1ccc(NC(=O)c2ccc(C)c(C(F)(F)F)c2)cc1C#Cc1nn(C2CCC(O)CC2)c2ncnc(N)c12 (stereo not shown)	NTRK2	enzyme activity, inhibitor, radiometric	–	–	0.899
CN(C)CC#Cc1ccc2[nH]c3c(c2c1)-c1nc(N)ncc1CCC3	Dual specificity mitogen-activated protein kinase kinase 2 (MAP2K2, Homo sapiens, UniProt P36507)	enzyme activity, inhibitor, radiometric	–	–	> 10
CN1CCN(c2ccc(Nc3ncc4cc(C#N)c(=O)n(C5CCCC5)c4n3)cc2)CC1	Mitogen-activated protein kinase kinase kinase 9 (MAP3K9, Homo sapiens, UniProt P80192)	enzyme activity, inhibitor	–	–	0.477
N[C@@H](Cc1ccc(C(F)(F)P(=O)(O)O)cc1)C(=O)O	PTPN9	enzyme activity, inhibitor, absorbance	–	–	11500
CC(=O)NO	Urease (Canavalia ensiformis, UniProt P07374)	enzyme activity, inhibitor	–	–	20.4
O=C(O)C(=O)CC(=O)c1cccc(N(Cc2ccccc2)Cc2ccccc2)c1	PTPN11	enzyme activity, inhibitor, absorbance	–	pH 7	85
CC1=C[C@@]2(C[C@H](C)[C@H]3CC=C(C)[C@@H](O[C@@H]4O[C@H](CO)[C@@H](O)[C@H](O)[C@H]4O)[C@@H]3O2)OC1=O	PTPN11	enzyme activity, inhibitor	–	–	90.5
N#CC1(c2ccc(NC(=O)c3cccnc3NCc3ccncc3)cc2)CCCC1	Mitogen-activated protein kinase kinase kinase 20 (MAP3K20, Homo sapiens, UniProt Q9NYL2)	enzyme activity, inhibitor, mass spectrometry	–	–	0.21
C[C@@H](O)[C@@H]1NC(=O)[C@H](CCCCN)NC(=O)[C@@H](Cc2c[nH]c3ccccc23)NC(=O)[C@H](Cc2ccc(O)cc2)NC(=O)[C@@H](NC(=O)[C@@H](Cc2ccccc2)NC(=O)CCC(C(=O)O)N2CCN(CC(=O)O)CCN(C(CCC(=O)O)C(=O)O)CC2)CSSC[C@@H](C(=O)N[C@H](CO)[C@@H](C)O)NC1=O (stereo partly shown)	Somatostatin receptor type 2 (Rattus norvegicus, UniProt P30680)	ligand displacement, radioligand	–	–	0.0337
OCCN1CCN(c2nccc(NCc3ccccc3)n2)CC1	BCHE	enzyme activity, inhibitor	–	–	> 100
C=C(NC(=O)[C@H](CCCCNC(=S)CCCCCCCCCCCCC)NS(C)(=O)=O)C(=O)N[C@@H](CCCNC(=N)N)C(N)=O	SIRT3	enzyme activity, inhibitor	–	–	3.7
